System: MS2 coat protein
Assay: apparent Kd, MS2 coat protein; higher = weaker binding; RNA-MaP array; FMN 200 µM where present
Method in brief: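 Apparent Kd: the median of filtered binding-curve fits from single clusters. Designs were transcribed on Illumina sequencing-chip clusters by stalled E. coli RNA polymerase and titrated with SNAP-549-labelled MS2 coat protein from 0.7 or 1.5 nM, doubling to 3 µM, in 100 mM Tris-HCl pH 7.5, 80 mM KCl, 4 mM MgCl2, BSA, DTT, yeast tRNA and Tween-20. Each series ran without and then with constant ligand, and green signal was normalised to red-channel RNA signal and control-cluster median Fmax.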

[1] = designed as: OFF switch for flavin mononucleotide, no ligand
[2] = ligand present: flavin mononucleotide, designed as: OFF switch for flavin mononucleotide
[3] = designed as: ON switch for flavin mononucleotide, no ligand
[4] = ligand present: flavin mononucleotide, designed as: ON switch for flavin mononucleotide

In the case of “CUUCUGUCAGGAUAUGCGAAUCGGCACUGGGUCAGUGGCGAGCAGAAGGGACAUGAGGAUCACCCAUGUAAAGU”, the “apparent Kd” value [1] is reported as 32.8 nM and the “apparent Kd” value [2] is reported as 131 nM.
For “GAGCGGGAAACAUGAGGAUCACCCAUGUAAUAAAUCCUCAAGUAGGAUAUGCACACGAGAAGUGUGCAGAAGGGCUACCCGGUC”, the “apparent Kd” value [1] was 29.7 nM and the “apparent Kd” value [2] was 46.2 nM.
In the case of “AACAUGAGGAUCACCCAUGUCCCACCAGAAGGCUGGCGGCCACAGGAACGGCUGUGGCAAAUAACAGAGGAUAUGGUGAAUGCA”, the “apparent Kd” value [3] is reported as 80.8 nM and the “apparent Kd” value [4] is reported as 16.1 nM.
In the case of “ACUAUACGAGGAUAUGCUGUCAAUACUAAGGAAUUAGUAUGACAUGAGGAUCACCCAUGUAGAAGGCGUAUACU”, the “apparent Kd” value [1] is reported as 27.8 nM and the “apparent Kd” value [2] is reported as 14.7 nM.
With “UUUUAGGGAGGAUAUACAUUUUUUUUAUUAUCCUCAUUAUUACAUGAGGAUCACCCAUGUAGAAGGCCCAUUUU” the “apparent Kd” value [1] was 60.7 nM and the “apparent Kd” value [2] was 146 nM.
With “CUAUAUAAUACCUCAUGUACAUGAGGAUCACCCAUGUUAACUAAGGAUAUAUAUAUAUUAAUAAUGUAGAAGGUAGUACUAUUU” the “apparent Kd” value [1] was 16 nM and the “apparent Kd” value [2] was 11.8 nM.
For “GGAAAUCAUGUAGGAUAUGCAUGGCGAAGCUACGCAGAAGGACAUGAGGAUCACCCAUGUUAUAGCGUCCGUGAAAGGAUGCAA”, the “apparent Kd” value [1] was 39.7 nM and the “apparent Kd” value [2] was 120 nM.
“CACCGUUACAGAGGAUAUGAUACAUGAGGAUCACCCAUGUAAUAAAUGAGAAUUUCGAAUGUACCUCAGAAGGCUGGAACCGGC” was tested, and the “apparent Kd” value [1] was 40.4 nM and the “apparent Kd” value [2] was 83.2 nM.
With “AGAAGACAUGAGGAUCACCCAUGUGGGAUUAUGGGAGGAUAUACAAAGACGAGAGUCAGAGUAGAAGGCCUAGGAC” the “apparent Kd” value [3] was 65.6 nM and the “apparent Kd” value [4] was 26.7 nM.
In the case of “GCCCUCCCUGAGGAUAUUAUCUGGUUCGAUUGAUAAGAAGGCAGUACAUGAGGAUCACCCAUGUGGUUCGUUUG”, the “apparent Kd” value [1] is reported as 108 nM and the “apparent Kd” value [2] is reported as 285 nM.
In the case of “GUUGUCUAUGUAGGAUAUGCGAGGCGAGCCUAAGCAGAAGGACAUGAGGAUCACCCAUGUAUUGCGGUCUGCGUUCAGAUCGCU”, the “apparent Kd” value [1] is reported as 38.1 nM and the “apparent Kd” value [2] is reported as 141 nM.
“GGAAUAAAUGCAGGAUAUACGUGGAAAGCUUUCAACAUGAGGAUCACCCAUGUAGAAGGGCAUCUCCCGACCGAAGCGGAUCUC” was tested, and the “apparent Kd” value [1] was 5.8 nM and the “apparent Kd” value [2] was 6.27 nM.
In the case of “AGUAAGAUGCAGAAGGUGUUAGCUAGAGCUACGACAUGAGGAUCACCCAUGUACUAGAAACAGUACAAGGAUAUGCAUCUUACC”, the “apparent Kd” value [3] is reported as 18.9 nM and the “apparent Kd” value [4] is reported as 6.52 nM.
For “UCGUAUACACAAGGAUAUCAAUGGUUUGUAGAUCCUACAUGAGGAUCACCCAUGUUUUUAUAUUGUGAGAAGGUGUAGUGUCUU”, the “apparent Kd” value [3] was 620 nM and the “apparent Kd” value [4] was 564 nM.
For “UGGUACUAGGGAGGAUAUGGGAAAAUACAUGAGGAUCACCCAUGUUUAAGAAUGCCGAGAGGCAACUAGAAGGCCCUAGUACCU”, the “apparent Kd” value [3] was 16.2 nM and the “apparent Kd” value [4] was 5.26 nM.
In the case of “GUAGCAAUCGGAGGAUAUUCAUACCGGAAACGGACAUGAGGAUCACCCAUGUCGCGAAAGCGUUGGGAGAAGGCCGAUUGCUAC”, the “apparent Kd” value [3] is reported as 220 nM and the “apparent Kd” value [4] is reported as 21.3 nM.
For “GGGCCCGGAGGAUAUACAAUCCCGGGUUGAAAGGCCCGGGUACAUGAGGAUCACCCAUGUAGAAGGUUGGGCCC”, the “apparent Kd” value [1] was 14.2 nM and the “apparent Kd” value [2] was 17.3 nM.
With “AGCUGUGGCCGAGGAUAUCUAACAAUCCCAACCGAAAUAUAAUCGGACAUGAGGAUCACCCAUGUAGAGAAGGCGGUCUCAGCA” the “apparent Kd” value [1] was 208 nM and the “apparent Kd” value [2] was 329 nM.
“GGGUACAUCGGAGGAUAUCAUGUAAAUACAUGAGGAUCACCCAUGUCGAUGGAGACAUCGGCGAUUGAGAAGGCCGAUGUACCG” was tested, and the “apparent Kd” value [3] was 752 nM and the “apparent Kd” value [4] was 17.6 nM.
With “UGAUAGGACAGAGGAUAUACGUGCUAGAGAUACUAGCAAAUAAUCCUUACAUGAGGAUCACCCAUGUAGAAGGCUGUCCUAUCU” the “apparent Kd” value [1] was 19.3 nM and the “apparent Kd” value [2] was 47.4 nM.
“GCGUUCUUGUAGAAGGUACAUGAAAUCUAUUUUUAACACAUGAAACAUGAGGAUCACCCAUGUUGUAAGGAUAUACAUGAACGC” was tested, and the “apparent Kd” value [3] was 7.26 nM and the “apparent Kd” value [4] was 6.09 nM.
With “UAAUAAAGUGUGAGGAUAUGCUGGUCCUUAGAUCAGCAGAAGGCACAUGAGGAUCACCCAUGUAAUAUAUAAAU” the “apparent Kd” value [1] was 40 nM and the “apparent Kd” value [2] was 281 nM.
In the case of “AACCUGAUAGUGAGGAUAUCGGCGACGACAAGUCACGAGAAGGCACAUGAGGAUCACCCAUGUGAUAAAAUAAA”, the “apparent Kd” value [1] is reported as 20.4 nM and the “apparent Kd” value [2] is reported as 42.1 nM.
For “AGGAAACAUGAGGAUCACCCAUGUGAGGAUAUUUGAAAGAAAAGAAAAGAAAGAAGAAGAAGAAGGCACAAGAA”, the “apparent Kd” value [1] was 32.4 nM and the “apparent Kd” value [2] was 35.5 nM.
For “GUGGACGUCGUAGGAUAUGUAGGAUAUUCCUACAUGAGGAUCACCCAUGUUGACAUGGAAGAAGGACAGAAGGACGAUGUCCAU”, the “apparent Kd” value [3] was 262 nM and the “apparent Kd” value [4] was 4.51 nM.
With “AAUUAUUUAUGAGGAUAUUGUGGUGAAACACCACAAGAAGGCAUGAUACACAUGAGGAUCACCCAUGUGAGCCUUAUGCAUAUA” the “apparent Kd” value [1] was 20.3 nM and the “apparent Kd” value [2] was 115 nM.
“UAGGUGUGAGGAUAUGGUAAAGAUAAAAUGAUGAAAGAACUCCAGAAGGCACAUGAGGAUCACCCAUGUAGAUG” was tested, and the “apparent Kd” value [1] was 29.2 nM and the “apparent Kd” value [2] was 54.9 nM.
